The source of these data is ChEMBL document CHEMBL4376838, “Discovery of Novel Celastrol Derivatives as Hsp90-Cdc37 Interaction Disruptors with Antitumor Activity” (J Med Chem, 2019).

Active and inactive are the calls of the source. No cut-off for these calls is given here.

For assay [1], the system named is A549. The assay can be described thus: Induction of cell cycle arrest in human A549 cells assessed as accumulation at S phase at 0.2 uM incubated for 24 hrs by PI staining based flow cytometric analysis (reference value: 27.59%). Format: functional. The method in brief: (§1)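 A549 cells (4×10^5 per 6 cm dish) were grown 24 h, then exposed to compound (0.2, 0.4, 0.8 μM) or DMSO for 24 h. Cells fixed in 75% ethanol at −20 °C for at least 12 h, treated with RNase A at 37 °C for 30 min, then stained with PI for 15 min in the dark. Analysed by flow cytometry, mean ± SD, n = 3.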
Background: Flow cytometry measures light scatter and fluorescence of single cells or particles in a stream.

Assay [2] concerns A549. In words: Induction of apoptosis in human A549 cells assessed as late apoptotic cells at 0.3 uM incubated for 48 hrs by Annexin V-FITC and PI staining based flow cytometric analysis (reference value: 3.0%). The class given is functional.
Assay [3] deals with A549. In words: Antiproliferative activity against human A549 cells assessed as inhibition of cell growth at 0.5 uM incubated for 48 hrs in presence of methyl thioglycolate by MTT assay relative to control. The settings on record: A549, 48 h, read-out: GI. The class given is functional.
The nature of assay [4]: Binding affinity to GSH in PBS at 100 uM assessed as reduction in absorption at 440 nm incubated up to 30 mins by UV absorption analysis. The method in brief: (§2)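 Compound (100 μM) mixed with GSH (100 μM), Cdc37 (1.5 μM) or Hsp90 (1.5 μM) in PBS containing 1% DMSO, incubated at 37 °C for 0, 5, 15 and 30 min. UV spectra scanned 200-500 nm, with absorbance at 440 nm compared against the 0 min value (A/A0). Mean ± SD, n = 3.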

Assay [5] deals with A549. The assay can be described thus: Induction of apoptosis in human A549 cells assessed as necrotic cells at 1.2 uM incubated for 48 hrs by Annexin V-FITC and PI staining based flow cytometric analysis (reference value: 1.0%). The class given is functional. The method in brief:
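A549 cells (4×10^5 per 6 cm dish) cultured 24 h, then treated 48 h with compound or DMSO. Cells gently harvested, washed twice in cold PBS, resuspended in binding buffer with Annexin V and PI, stained 15 min at room temperature in the dark, analysed by flow cytometry. Mean ± SD, n = 3.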

For assay [6], the system named is A549. In words: Induction of apoptosis in human A549 cells assessed as viable cells at 0.3 uM incubated for 48 hrs by Annexin V-FITC and PI staining based flow cytometric analysis (reference value: 95.5%). The class given is functional. The settings on record: A549, 48 h, read-out: Activity.
Assay [7] has as its target T1, Hsp90 co-chaperone Cdc37 (Homo sapiens) (UniProt Q16543).
T1 sequence (whole entry): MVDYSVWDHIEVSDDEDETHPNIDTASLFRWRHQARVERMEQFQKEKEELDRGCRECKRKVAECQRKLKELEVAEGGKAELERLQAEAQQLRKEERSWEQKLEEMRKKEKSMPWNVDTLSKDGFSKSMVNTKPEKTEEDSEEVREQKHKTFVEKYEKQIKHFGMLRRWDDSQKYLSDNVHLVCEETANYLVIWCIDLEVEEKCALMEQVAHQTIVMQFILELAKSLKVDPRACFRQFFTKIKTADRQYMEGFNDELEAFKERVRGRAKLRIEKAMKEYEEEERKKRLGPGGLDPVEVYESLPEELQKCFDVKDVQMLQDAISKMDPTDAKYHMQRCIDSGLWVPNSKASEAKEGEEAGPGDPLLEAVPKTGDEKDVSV
The assay can be described thus: Binding affinity to full length CDC37 (unknown origin) assessed as reduction in absorption at 440 nm reaching equilibrium within 15 mins at 100 uM by UV absorption analysis. The settings on record: in the assay text read “within 5 mins” for “within 15 mins”. The method in brief:
as §2

The nature of assay [8]: Binding affinity to DTT in DMSO-d6 with retention of CA moiety at 0.02 mmol incubated for 20 mins in ultrasound by 1H NMR-spectroscopic analysis.
In assay [9] the target is T1, Hsp90 co-chaperone Cdc37 (Homo sapiens). The assay can be described thus: Binding affinity to Cdc37 in human A549 cells assessed as inhibition of HSP90-Cdc37 interaction by measuring increase in BAX protein level at 1.25 to 5 uM incubated for 12 hrs by Western blot analysis. Format: cell-based. Put shortly: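 A549 cells (5×10^5 per 6 cm dish) were allowed to settle 12 h, then treated with DMSO or compound at the indicated concentrations for 12 h. Lysates were adjusted to 3 mg/ml protein by BCA and resolved on 10% SDS-PAGE, then Western blotted. β-actin or Hsp90 served as the loading control. Three separate experiments, mean ± SD.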
For orientation: A western blot detects proteins with antibodies after separation by electrophoresis.

Assay [10] deals with A549. The assay can be described thus: Induction of mitochondrial membrane potential loss in human A549 cells assessed as cells with depolarized mitochondria by measuring increase in J-monomer green fluorescence intensity at 0.2 uM incubated for 24 hrs by JC1 staining based fluorescence microscopic method (reference value: 1.5%). Format: functional.
The target in assay [11] is T1, Hsp90 co-chaperone Cdc37 (Homo sapiens). The assay can be described thus: Binding affinity to Cdc37 in human A549 cells assessed as inhibition of HSP90-Cdc37 interaction by measuring decrease in CDK4 protein level at 5 uM incubated for 12 hrs by Western blot analysis. Format: cell-based. Put shortly:
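A549 cells seeded 5×10^5 per 6 cm dish, grown 12 h, then exposed to compound or DMSO for 12 h. Lysates adjusted to 3 mg/ml protein (BCA), run on 10% SDS-PAGE, immunoblotted for p-Akt and Cdk4. Band levels quantified against Hsp90 loading control. Three separate experiments, mean ± SD.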

In assay [12] the test system is A549. In words: Induction of cell cycle arrest in human A549 cells assessed as increase in accumulation at G0/G1 phase incubated for 24 hrs by PI staining based flow cytometric analysis. Format: functional. The method in brief:
as §1

Assay [13] deals with A549. The assay can be described thus: Induction of cell cycle arrest in human A549 cells assessed as accumulation at S phase at 0.8 uM incubated for 24 hrs by PI staining based flow cytometric analysis (reference value: 27.59%). The class given is functional. Put shortly:
as §1

Assay [14] has as its system A549. In words: Induction of apoptosis in human A549 cells assessed as late apoptotic cells at 0.6 uM incubated for 48 hrs by Annexin V-FITC and PI staining based flow cytometric analysis (reference value: 3.0%). Format: functional.
Assay [15] has as its target Heat shock protein HSP 90-alpha (Homo sapiens) (UniProt P07900). The assay can be described thus: Inhibition of ATP binding to human HSP90 alpha at 5 to 10 uM preincubated for 30 mins followed by gamma phosphate-linked ATP sepharose addition and measured after 30 mins by ATP-binding sepharose assay based western blot analysis. Put shortly:
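Purified human Hsp90α incubated on ice 30 min with compound or DMSO in 10 mM Tris-HCl pH 7.5, 50 mM KCl, 5 mM MgCl2, 2 mM DTT, 20 mM Na2MoO4, 0.01% NP-40. γ-phosphate-linked ATP-Sepharose then added, 30 min at 37 °C with frequent mixing. Resin washed and pelleted, bound Hsp90α detected by SDS-PAGE/Western blot.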

Assay [16] deals with A549. In words: Induction of apoptosis in human A549 cells assessed as viable cells at 0.6 uM incubated for 48 hrs by Annexin V-FITC and PI staining based flow cytometric analysis (reference value: 95.5%). Format: functional. The settings on record: A549, 48 h, read-out: Activity.
For assay [17], the system named is A549. In words: Induction of morphological apoptosis in human A549 cells assessed as decrease in cell density incubated for 48 hrs by Hoechst 33342 and PI staining based fluorescence microscopic method. Format: functional. The method in brief:
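A549 cells (4×10^5 per 6 cm dish) were grown 24 h, then exposed to compound at the indicated concentrations or DMSO for 48 h. After PBS washes, cells were stained with Hoechst 33342 (10 µg/ml) plus PI for 5 min at room temperature in the dark and imaged by fluorescence microscopy for nuclear morphology.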

Consider `CC1=C(O)C(=O)C=C2C1=CC=C1[C@@]2(C)CC[C@@]2(C)[C@@H]3C[C@](C)(C(=O)OCCCOC(=O)/C=C(\C#N)c4ccc(F)cc4)CC[C@]3(C)CC[C@]12C`, for which the Activity with A549 [1] was 26.39%; in the assay on A549 [2], 9.3%; in the assay on A549 [5] it was 8.2%; in the assay on A549 [10] it was 15.7%; in the assay with A549 [12], “Dose-dependent effect”; in the assay on A549 [13] it was 23.85%. The Activity in the assay with A549 [14] is 16.9%; with A549 [17], “Dose-dependent effect”. For the same molecule, the inhibition of growth at 0.5 µM with A549 [3] worked out at 68.3%. The outcome in [4], in assay [7] and in [8] was Active. The viability at 0.3 µM in the assay with A549 [6] was 85.2%. Further, the inhibition entry in [9] and in assay [11] was “Active” throughout. Also, the inhibition result in assay [15] is “inactive”. In addition, the viability at 0.6 µM in the assay with A549 [16] was found to be 71.2%.
